For orientation: EC50 means the concentration that produces a half-maximal response. Read a high EC50 as a less potent agent. As usually defined, the IC50 is the concentration at which inhibition is half-maximal. Low values mean greater potency, high ones weaker potency.

The values below come from ChEMBL document CHEMBL1126774, “Synthesis and antiviral activity of novel 5-(1-azido-2-haloethyl) and 5-(1-azido-, amino-, or methoxyethyl) analogs of 2'-deoxyuridine” (J Med Chem, 1993).

The nature of assay [1]: Inhibitory concentration of the drug against the cytopathic effect for E-377 strain of herpes simplex virus-1 (HSV-1) in human HFF cells. The assay is classed as functional, cell-based. The gist of the method:
(§1)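 HFF CPE assay: low-passage cells seeded 24 h before in MEM + 10% FBS, switched to MEM + 2% FBS. Drug added in triplicate, serially diluted 1:5, plus HSV-1 or HSV-2 at 1000 PFU/well; 3 days at 37 °C in CO2. Staining with 0.1% crystal violet, read at 620 nm. Value is concentration (µM) reducing CPE by 50%.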
Background: Cytopathic effects are the visible damage that an infection or toxin causes in cultured cells.

The species entered for assay [2] is Homo sapiens. As to the kind of experiment: Concentration of the drug required to reduce the proliferation of human foreskin fibroblast cells. The assay is classed as functional. The gist of the method:
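HFF cells seeded 24 h before in MEM + 10% FBS; drugs serially diluted 1:5 in MEM + 10% FBS over 100 µg/mL to 0.03 µg/mL, 72 h at 37 °C in CO2; cells trypsinized and counted on a Coulter counter; value is concentration (µM) reducing proliferation to 50% of untreated controls.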

The species entered for assay [3] is Homo sapiens. The assay can be described thus: Concentration of the drug required to reduce the uptake of neural red stain by uninfected cell monolayers (HFF). The assay is classed as functional. The gist of the method: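 HFF cells plated 24 h before assay at 2.5×10^4 cells/well; drug added in 1:5 serial dilution, incubated 7 days at 37 °C in CO2; 0.01% neutral red in DPBS 1 h, washed, dye extracted with 50% EtOH/1% acetic acid, OD 550 nm; value is concentration (µM) reducing uptake to 50% of untreated uninfected controls.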

Assay [4] is described as follows: Inhibitory concentration of the drug against the cytopathic effect for MS strain of herpes simplex virus-2 (HSV-2) in human HFF cells. The assay is classed as functional, cell-based. The gist of the method:
as §1

For assay [5], the system named is Human cytomegalovirus (Human herpesvirus 5). As to the kind of experiment: Inhibitory concentration of the drug against the cytopathic effect for AD169 strain of human cytomegalovirus (HCMV) in human HFF cells.
Assay [6] in a line: Inhibitory concentration of the drug against the cytopathic effect for ellen strain of […] in human HFF cells. The assay is classed as functional, cell-based.
A further assay relates to Raji. As to the kind of experiment: Inhibitory concentration of the drug against the antigen production against P3HR-1 strain of epstein barr virus-2 (EBV) in Raji cells. The assay is classed as functional, cell-based. Conditions: Homo sapiens. The gist of the method: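 Raji cells infected with EBV P3HR-1; drug added after adsorption (45 min, 37 °C) and washing, then 2 days in complete medium. Cells counted, smears stained with monoclonal antibodies to early antigen components and VCA plus fluorescent detection; positive cells counted. Value is concentration (µM) reducing antigen production to 50% of untreated infected controls.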

`O=c1[nH]c(=O)n([C@H]2C[C@H](O)[C@@H](CO)O2)cc1/C=C/I`: the EC50 in assay [1] worked out at 0.02 µM; in assay [4], 2.21 µM; in assay [5], 24.8 µM; in assay [6] it was 0.01 µM. Also, the half-inhibitory concentration (IC50) in the assay listed under Homo sapiens [2] worked out at 4.4 µM; in the assay listed under Homo sapiens [3] it was 86 µM.

Regarding `[N-]=[N+]=NC(CI)c1cn([C@H]2C[C@H](O)[C@@H](CO)O2)c(=O)[nH]c1=O` (stereo partly specified), the concentration giving a half-maximal response (EC50) was 0.5 µM in assay [1]; 13.2 µM in assay [4]; over 118 µM in assay [5]; 4 µM with Raji; 12.3 µM in assay [6]. In addition, the IC50 in the assay listed under Homo sapiens [2] is 76 µM; in the assay filed under Homo sapiens [3] it was over 118 µM.

On to `COC(C)c1cn([C@H]2C[C@H](O)[C@@H](CO)O2)c(=O)[nH]c1=O` (stereo partly specified), for which the EC50 is 1.7 µM in assay [1], 1 µM in assay [4], 5.9 µM in assay [5] and over 87 µM in assay [6]. Moreover, the IC50 in the assay listed under Homo sapiens [2] is 330 µM; in the assay filed under Homo sapiens [3], over 175 µM.

In the case of `[N-]=[N+]=NC(CCl)c1cn([C@H]2C[C@H](O)[C@@H](CO)O2)c(=O)[nH]c1=O` (stereo partly specified), the EC50 in assay [1] is 0.06 µM; in assay [4], 6.6 µM; in assay [5], over 150 µM; in the assay on Raji, 11.1 µM; in assay [6], 4.5 µM. The IC50 in the assay filed under Homo sapiens [2] is over 300 µM; in the assay listed under Homo sapiens [3], over 150 µM.

Regarding `CC(N=[N+]=[N-])c1cn([C@H]2C[C@H](O)[C@@H](CO)O2)c(=O)[nH]c1=O` (stereo partly specified), the EC50 in assay [1] is over 170 µM; in assay [4], over 170 µM; in assay [5] it was over 170 µM; in assay [6], over 67 µM. Further, the IC50 was 81 µM in the assay listed under Homo sapiens [2] and over 170 µM in the assay filed under Homo sapiens [3].

Take `[N-]=[N+]=NC(CBr)c1cn([C@H]2C[C@H](O)[C@@H](CO)O2)c(=O)[nH]c1=O` (stereo partly specified): the EC50 in assay [1] is 6.4 µM; in assay [4] it was 2.9 µM; in assay [5], over 130 µM; with Raji, 9.3 µM; in assay [6], 4 µM. Besides, the 50% inhibitory concentration (IC50) was 91 µM in the assay listed under Homo sapiens [2] and over 130 µM in the assay listed under Homo sapiens [3].

With `CC(N)c1cn([C@H]2C[C@H](O)[C@@H](CO)O2)c(=O)[nH]c1=O` (stereo partly specified), the EC50 in assay [1] was over 100 µM; in assay [4], over 100 µM; in assay [5], over 125 µM; in the assay with Raji, 44.6 µM; in assay [6], over 250 µM. Also, the IC50 in the assay listed under Homo sapiens [2] is over 250 µM; in the assay listed under Homo sapiens [3] it was over 125 µM.

Regarding `Nc1nc2c(ncn2COCCO)c(=O)[nH]1` [ACYCLOVIR], the EC50 came to 0.04 µM in assay [1], 0.09 µM in assay [4] and 2.9 µM in the assay with Raji. For the same compound, the IC50 in the assay listed under Homo sapiens [2] and in the assay listed under Homo sapiens [3] was over 440 µM throughout.

Turning to `CCc1cn([C@H]2C[C@H](O)[C@@H](CO)O2)c(=O)[nH]c1=O` [EDOXUDINE], the EC50 in assay [1] is 0.6 µM; in assay [4] it was 1.5 µM; in assay [5], 0.9 µM; in the assay with Raji, 12.1 µM; in assay [6], 66.4 µM. For the same compound, the IC50 was 115 µM in the assay listed under Homo sapiens [2] and over 195 µM in the assay filed under Homo sapiens [3].

With `Nc1nc2c(ncn2COC(CO)CO)c(=O)[nH]1` [GANCICLOVIR], the IC50 in the assay filed under Homo sapiens [2] was 168 µM; in the assay listed under Homo sapiens [3] it was over 390 µM. In assay [5], this compound returned an EC50 of 0.5 µM.
